Reference: PubChem BioAssay AID743338 (The Scripps Research Institute Molecular Screening Center, 2014)
The source made the active and inactive calls.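 The calls were made as follows: active = IC50 at or below 10 µM; inactive = IC50 above 10 µM.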

biological target: Disintegrin and metalloproteinase domain-containing protein 10 (Homo sapiens) (UniProt O14672); assay: inhibition of ADAM10 substrate cleavage, late-stage follow-up, ADAM10 exosite inhibitor project, biochemical, QFRET peptide, fluorescence (AID 743338); conditions: recombinant ADAM10, QFRET peptide cleavage
Sequence (O14672 214-748 limits assumed): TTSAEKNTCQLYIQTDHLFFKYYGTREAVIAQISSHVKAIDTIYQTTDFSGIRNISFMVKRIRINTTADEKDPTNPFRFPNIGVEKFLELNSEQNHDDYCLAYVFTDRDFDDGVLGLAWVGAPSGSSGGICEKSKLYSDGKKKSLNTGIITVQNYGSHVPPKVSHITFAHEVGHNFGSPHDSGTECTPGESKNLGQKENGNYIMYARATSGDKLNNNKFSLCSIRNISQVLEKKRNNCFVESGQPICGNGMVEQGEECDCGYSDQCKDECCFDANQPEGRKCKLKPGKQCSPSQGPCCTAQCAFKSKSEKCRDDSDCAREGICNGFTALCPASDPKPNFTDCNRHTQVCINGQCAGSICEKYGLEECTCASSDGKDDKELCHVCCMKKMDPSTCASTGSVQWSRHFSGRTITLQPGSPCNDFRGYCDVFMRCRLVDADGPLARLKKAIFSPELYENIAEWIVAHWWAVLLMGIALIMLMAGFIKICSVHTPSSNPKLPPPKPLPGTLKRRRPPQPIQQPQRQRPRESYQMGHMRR
How it was run: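 evaluation = IC50 from four-parameter inhibition curve fit | test system = human ADAM10 | also added = DM2 quenched peptide substrate | dosing = 10 doses, 1:3 steps, up to 69.5 µM | times = Enzyme–compound preincubation 30 min at 25 °C, substrate reaction 3 h | benchmarks = 1 µM marimastat high, DMSO low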

| Structure (SMILES) | IC50 |
| --- | --- |
| O=C(Nc1ccc(OCC(F)(F)C(F)F)c(C(F)(F)F)c1)c1ccc(Cl)cc1 | > 69.5 µM (inactive) |
| COc1ccc2nc(SCC(=O)Nc3ccc(S(=O)(=O)N4CCCC4)cc3)c(C#N)cc2c1 | > 69.5 µM (inactive) |
| Cc1ccc(S(=O)(=O)Nc2ccc(Cl)cc2)cc1NC(=O)c1cc2c(s1)CCCC2 | > 69.5 µM (inactive) |
| COc1cccc(C(=O)NNC(=O)C(=O)Nc2ccc(C)c(Cl)c2)c1 | 6.5 µM |
| O=C(Nc1ccc(OCC(F)(F)C(F)(F)F)c(C(F)(F)F)c1)c1ccc(F)cc1 | > 69.5 µM (inactive) |
| COc1ccccc1NS(=O)(=O)c1cccc(NC(=O)Nc2ccc(Cl)cc2)c1 | > 69.5 µM (inactive) |
| O=C(O)CCC(=O)c1c[nH]c2ccccc12 | > 69.5 µM (inactive) |
| CCCCN(Cc1ccccc1)S(=O)(=O)c1cc(Br)cc2c1N(C(C)=O)C(C)C2 (stereo not drawn) | > 69.5 µM (inactive) |
| Oc1cc2c(cc1C(c1ccc(Cl)c(Cl)c1)N1CCCC1)OCO2 (stereo not drawn) | 4.87 µM |
| C=C(C)COc1ccc(-c2[nH]ncc2Oc2ccc(OC)cc2)c(O)c1 | inactive |
| COc1ccc(-c2ccc(-c3noc(-c4cccc(OC)c4)n3)c(OC)n2)cc1 | > 69.5 µM (inactive) |
| O=C(Nc1ccc(OCC(F)(F)C(F)(F)F)c(C(F)(F)F)c1)c1ccc(Br)cc1 | > 69.5 µM (inactive) |
| C=C(C)COc1ccc(-c2[nH]ncc2Oc2cccc(OC)c2)c(O)c1 | inactive |
| O=C(CN(Cc1cccs1)S(=O)(=O)c1ccc(S(=O)(=O)NC2CCCCC2)cc1)Nc1ccccc1 | > 69.5 µM (inactive) |

Continued, values first:

| IC50 | Structure (SMILES) |
| --- | --- |
| > 69.5 µM (inactive) | Cc1ccc(OCC(O)Cn2c3ccccc3c3ccccc32)cc1 (stereo not drawn) |
| > 69.5 µM (inactive) | O=S(=O)(NCC(Nc1ccc(Cl)cc1)c1ccccc1)c1ccc(Cl)cc1 (stereo not drawn) |
| inactive | C=C(C)COc1ccc(-c2n[nH]c(C)c2Oc2ccccc2OC)c(O)c1 |
| > 69.5 µM (inactive) | CS(=O)(=O)N(CC(=O)Nc1ccccc1Sc1ccccc1)c1cccc(Br)c1 |
| > 69.5 µM (inactive) | CCOc1ccc(NC(=O)CC2SC(=O)N(c3ccccc3)C2=O)cc1 (stereo not drawn) |
| > 69.5 µM (inactive) | Cc1csc(-c2cnn(-c3ccccc3)c2NC(=O)c2ccc(C(F)(F)F)cc2)n1 |
| inactive | O=C1NC(=O)C(Cc2ccc(Cl)cc2)(c2ccccc2)N1 (stereo not drawn) |
| > 69.5 µM (inactive) | Cc1ccc(CC2(c3ccccc3)NC(=O)NC2=O)cc1 (stereo not drawn) |
| > 69.5 µM (inactive) | O=S(=O)(NCC(Nc1ccc(Cl)cc1)c1ccccc1)c1ccccc1 (stereo not drawn) |
